High-throughput results deposited in PubChem by several laboratories.
MrgX1 PAM = allosterically activates human MrgX1 receptor signaling. actives 0.63% (n = 310,000). B-score at 10 µM. MrgX1-HEK293, Fluo-4 calcium flux, FDSS; stronger effect = higher value. AID 588675. Q96LB2;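 active = plate-corrected calcium response at least 3 library SD above typical, normal starting fluorescence, not activating the receptor alone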;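 also: compound read alongside a low EC10 to EC30 dose of BAM8-22 agonist; peak minus trough fluorescence over baseline measured at the second addition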
Target sequence (Q96LB2 whole entry, looked up): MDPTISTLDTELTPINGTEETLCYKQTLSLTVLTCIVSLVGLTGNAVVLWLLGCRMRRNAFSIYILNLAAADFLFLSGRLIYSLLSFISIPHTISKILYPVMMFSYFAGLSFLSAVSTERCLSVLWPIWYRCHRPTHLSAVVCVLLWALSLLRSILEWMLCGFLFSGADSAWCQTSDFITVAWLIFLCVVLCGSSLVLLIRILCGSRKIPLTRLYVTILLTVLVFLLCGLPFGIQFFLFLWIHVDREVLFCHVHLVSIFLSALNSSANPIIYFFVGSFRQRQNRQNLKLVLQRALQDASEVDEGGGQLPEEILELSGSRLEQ
MrgX1 antagonist = blocks BAM8-22 activation of human MrgX1 receptor | Q96LB2 | actives 1.3% (n = 310,000) | MRGX1-HEK293 calcium flux, Fluo-4, BAM8-22 antagonism; stronger effect = lower value | B-score at 10 µM;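 active = calcium-response B-score plate-corrected more than 3 library SD below zero, starting fluorescence within 5 deviations, no agonist response on first addition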;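 also: peak minus trough fluorescence over baseline after final BAM8-22 challenge near maximal dose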
RGS4 block = human RGS4 inhibition | AID 463165 | HEK293 M3R/RGS4 inducible, Fluo-4 calcium flux; stronger effect = higher value; triggered by carbachol at its EC20 | actives 0.45% (n = 310,000) | P49798 | B-score at 10 µM;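 active = B-score, a plate-corrected calcium signal, over three deviations above library mean, with baseline fluorescence within five deviations of library mean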;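 also: RGS4 expression induced by doxycycline in cells with stable M3 receptor; B-score is computed from the integrated fluorescence ratio over baseline after carbachol; higher B-score means a larger calcium signal and so more RGS4 inhibition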
Target sequence (P49798 whole entry, looked up): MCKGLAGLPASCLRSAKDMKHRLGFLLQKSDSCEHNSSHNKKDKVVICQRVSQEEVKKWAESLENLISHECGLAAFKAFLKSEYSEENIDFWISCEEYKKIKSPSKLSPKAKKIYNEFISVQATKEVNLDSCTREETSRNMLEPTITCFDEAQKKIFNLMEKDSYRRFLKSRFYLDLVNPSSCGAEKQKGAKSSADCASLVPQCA
MrgX1 ag = activates human MrgX1 receptor signaling | Q96LB2 | B-score at 10 µM | MrgX1-HEK293 cells, Fluo-4 calcium fluorescence, agonist mode; stronger effect = higher value | actives 0.44% (n = 310,000);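 active = calcium response B-score plate-corrected fluorescence ratio at least 3 library SD, with starting fluorescence B-score inside 5 SD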
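Material – MrgX1-expressing HEK293 cells · Input – 15,000 cells seeded per well · Dosing – compound as first of three additions · Times – overnight seeding, then 1 h dark dye loading · Measured by – kinetic Fluo-4 NW fluorescence of intracellular calcium · Read-out – B-scored fluorescence response ratio · Benchmarks – positive and negative control wells on each plate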
RGS4 pot = RGS4 potentiation or activation | actives 0.92% (n = 310,000) | B-score at 10 µM | HEK293 M3R/inducible RGS4, carbachol calcium flux Fluo4; stronger effect = lower value;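 active = B-score of the integrated calcium signal more than 4 SD below the library mean, with starting fluorescence not abnormally high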;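 also: negative B-score means reduced calcium response which marks RGS4 activation or potentiation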
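Assay system: HEK293 FlpIn-TREx cells, stable M3R, doxycycline-inducible RGS4 / Probe or stimulus: carbachol, ECmax concentration / Times: overnight RGS4 induction, 30 min dye load 37 °C, 20 min compound RT / Signal: kinetic calcium fluorescence imaging with Fluo4-AM dye, 2 µM / Measure: Agonist-evoked peak-minus-minimum fluorescence over baseline, integrated ratio, B score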
PHOSPHO1 inh = blocks human PHOSPHO1 phosphatase activity; Q8TCT1; recombinant PHOSPHO1, absorbance phosphatase assay; inhibition, % at 13.3 µM; actives 1.1% (n = 290,000); in the data active = inhibition above about 60%
MrgX1 antag conf = human MrgX1 receptor antagonism, re-confirmation screen; shares compounds with MrgX1 antagonist; MrgX1-HEK293, BAM8-22 calcium flux, Fluo-4; stronger effect = lower value; remaining BAM8-22 calcium response % of control (stronger effect = lower value), % at 10 µM; actives 19% (n = 2,300);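 active = remaining agonist calcium response no higher than 100% minus 3 SD of agonist-only control wells, with starting fluorescence near control levels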;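 also: agonist BAM8-22 given at a near maximal EC90 to ECmax level; peak minus minimum fluorescence divided by baseline after agonist addition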
HEK293 Ca flux = counter-screen for MrgX1 antagonists: effect in parental HEK293 cells. shares compounds with MrgX1 antagonist. Fluo-4 calcium fluorescence, FDSS. fluorescence ratio F(max-min)/F0 at 10 µM. actives 2% (n = 4,000). AID 624111;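 active = duplicate-averaged calcium fluorescence ratio at least three times the standard deviation of buffer wells, a nonspecific response in parental cells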
HEK293 Ca counter = MrgX1 allosteric activator counter-screen hit in parental HEK293 cells | shares compounds with MrgX1 antagonist | parental HEK293 calcium flux, Fluo-4 fluorescence ratio; stronger effect = higher value | fluorescence ratio F(max-min)/F0 at 10 µM | actives 0.4% (n = 4,000) | AID 624114;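 active = calcium fluorescence ratio, averaged over duplicates, at least 3 SD of the buffer-well ratio, meaning a nonspecific response in receptor-free cells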;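 also: untransfected parental HEK293 lacking MrgX1 used as counterscreen for MrgX1 allosteric activators; fluorescence change taken during the second addition on a kinetic imager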
HEK293 Ca cntr2 = counter-screen for MrgX1 activators: effect in parental HEK293 cells. actives 8.7% (n = 4,000). AID 624115. shares compounds with MrgX1 antagonist. fluorescence ratio F(max-min)/F0 at 10 µM. Fluo-4 calcium fluorescence (FDSS); stronger effect = higher value;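 active = calcium fluorescence ratio at least three times the spread of buffer wells, meaning a non-specific response in parental cells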
Starred values were filed as active, the others as inactive; i = inactive; · = not tested or not shown. Hits are enriched below; roughly 4.5% of the tested compounds scored in any of these assays.

SMILES	MrgX1 PAM	MrgX1 antagonist	RGS4 block	MrgX1 ag	RGS4 pot	PHOSPHO1 inh	MrgX1 antag conf	HEK293 Ca flux	HEK293 Ca counter	HEK293 Ca cntr2
Cc1ccc2c(c1)sc(-c1ccc(N(C)C)cc1)[n+]2C	i	-11.3*	i	i	i	9.3	i	0.658*	i	i
COc1ccc(CN2CN=C(Nc3nc4ccccc4s3)NC2)cc1	i	-7.47*	i	i	i	3.8	57.0%*	i	i	i
O=C(OCC(=O)N1CCCc2ccccc21)c1cc(S(=O)(=O)N2CCOCC2)ccc1Cl	i	-4.51*	i	i	i	·	i	i	i	i
O=C(NCCc1cn2ccsc2n1)c1cccs1	i	-6.33*	i	i	i	22.1	i	i	i	i
O=C(O)c1ccc(-n2c(=O)c3ccccc3c3ccccc3c2=O)cc1	i	-6.34*	i	i	i	32.4	i	i	i	i
CCOc1ccc(C/C(O)=C2\C(=O)CC(C)(C)CC2=NCC(=O)O)cc1OCC	i	i	i	i	i	-1.1	·	·	·	·
CCOC(=O)c1ccc(NC(=O)c2nc[nH]c2C(=O)N2CCC(C)CC2)cc1	i	i	i	i	i	34.3	·	·	·	·
CCOC(=O)Cc1csc(NC(=O)c2csc(C)c2)n1	i	i	i	i	i	3.5	·	·	·	·
CCC(=O)Nc1cccc(-n2nnnc2SCC(=O)N2CCCCC2)c1	i	i	i	i	i	45.4	·	·	·	·
C=CCNC(=O)COc1cc(C)cc(C)c1C	i	i	i	i	i	29.5	·	·	·	·
Cc1cc(C)c(C)c(S(=O)(=O)NC2CCN(Cc3ccccc3)CC2)c1C	i	i	i	i	i	26.7	·	·	·	·
CCc1cccc(C)c1NC(=S)NCc1ccc2[nH]c(C)cc2c1	i	-9.1*	i	i	i	-28.3	i	i	i	i
Cc1nn2c3c(cnc2c1-c1ccccc1)C(=O)CC(c1ccccc1)C3 (stereo not drawn)	i	-4.97*	i	i	i	-4.0	i	i	i	i
Cc1c(NC(=O)CSc2ccccc2Cl)c(=O)n(-c2ccccc2)n1C	i	i	i	i	i	39.7	·	·	·	·
CCn1c(SCC(=O)N(C(C)C)C(C)C)nnc1-c1cc2ccccc2cc1O	i	-6.18*	i	i	i	-11.8	i	i	i	i
COC(=O)c1ccc2c(=O)sc(N3CCC(C(N)=O)CC3)nc2c1	i	-7.62*	i	i	i	3.3	i	i	i	i
CCCCC1CCc2[nH]nc(C(=O)O)c2C1 (stereo not drawn)	i	i	·	i	·	·	·	·	·	·
COc1ccc(-c2csc(NC(=O)CSc3nc(C)nc4sc(C(=O)O)c(C)c34)n2)cc1	i	-6.43*	i	i	i	11.5	71.5%*	i	i	i
Nc1ccc2oc(C3CCCCC3)nc2c1	i	i	i	i	i	19.0	·	·	·	·
COc1ccc(-c2csc(NC(=O)c3cccc(S(=O)(=O)N4CCN(C)CC4)c3)n2)cc1	i	-5.81*	i	i	i	6.0	i	i	i	i
CCOC(=O)C(C)Sc1nc(=O)n2ccccc2n1 (stereo not drawn)	i	-5.1*	i	i	i	4.0	i	i	i	i
